Test results taken from ChEMBL document CHEMBL3751743, “Synthesis and anti-cancer screening of novel heterocyclic-(2H)-1,2,3-triazoles as potential anti-cancer agents” (Medchemcomm, 2015).

Columns and labels:
[1] = Cytotoxicity against human DU145 cells after 48 hrs by SRB assay; assay type: functional; conditions: DU-145, 48 h
Summary of the method: (§1)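 NCI-60 five-dose screen: compounds dissolved in DMSO/H2O, tested at five 10-fold dilutions (10^-4 to 10^-8 M) for 48 h. Growth measured by sulforhodamine B optical density at time zero and after 48 h drug or vehicle exposure. Percentage growth calculated relative to control. GI50 is the molar concentration giving 50% reduction in net cell growth versus day-0 cell numbers.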

MCF7 = experiment: Cytotoxicity against human MCF7 cells after 48 hrs by SRB assay; assay type: functional; conditions: MCF7, 48 h; summary of the method: as §1
MDA-MB-231 = experiment: Cytotoxicity against human MDA-MB-231 cells after 48 hrs by SRB assay; assay type: functional; conditions: MDA-MB-231, 48 h; summary of the method: as §1
[2] = Cytotoxicity against human Hs 578T cells after 48 hrs by SRB assay; assay type: functional; summary of the method: as §1
[3] = Cytotoxicity against human BT549 cells after 48 hrs by SRB assay; assay type: functional; conditions: BT-549, 48 h; summary of the method: as §1
MDA-MB-468 = experiment: Cytotoxicity against human MDA-MB-468 cells after 48 hrs by SRB assay; assay type: functional; conditions: MDA-MB-468, 48 h; summary of the method: as §1
[4] = Cytotoxicity against human Hs578T cells assessed as reduction of cell viability after 48 hrs by calcein-AM-based fluorescence analysis; assay type: functional; conditions: Hs-578T
Summary of the method: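 Cells seeded at 3,000 per well in DMEM with 10% FBS and left overnight at 37 °C. A range of compound concentrations or vehicle was then added for 48 h. Cells were washed with DPBS pH 7.4 and loaded with 2 μM calcein-AM for 30 min at 25 °C. Fluorescence read at ex 490/em 520 nm; viability is given relative to untreated control (100%). Mean ± s.d.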

Tubulin = Tubulin (Sus scrofa, UniProt P02554+P02550); experiment: Inhibition of porcine brain tubulin polymerization by spectrophotometric analysis
Summary of the method: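 Tubulin at 4 mg/mL in cold 80 mM PIPES pH 6.9 with 2 mM MgCl2, 0.5 mM EGTA, GTP and 10% glycerol. Compound (added as 10x stock in 50% DMSO) or DMSO was preincubated 2 min at 37 °C in a prewarmed plate. Cold tubulin was then added, and polymerization at 37 °C was followed by A340 over time. Dose-response, mean ± s.d., n=3.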

CCRF-CEM = experiment: Cytotoxicity against human CCRF-CEM cells after 48 hrs by SRB assay; assay type: functional; summary of the method: as §1
[5] = Cytotoxicity against human HL-60(TB) cells after 48 hrs by SRB assay; assay type: functional; conditions: HL-60, 48 h; summary of the method: as §1
K562 = experiment: Cytotoxicity against human K562 cells after 48 hrs by SRB assay; assay type: functional; conditions: K562, 48 h; summary of the method: as §1
[6] = Cytotoxicity against human MOLT4 cells after 48 hrs by SRB assay; assay type: functional; conditions: MOLT-4, 48 h; summary of the method: as §1
[7] = Cytotoxicity against human RPMI8226 cells after 48 hrs by SRB assay; assay type: functional; conditions: RPMI-8226, 48 h; summary of the method: as §1
SR = experiment: Cytotoxicity against human SR cells after 48 hrs by SRB assay; assay type: functional; summary of the method: as §1
A549 = experiment: Cytotoxicity against human A549 cells after 48 hrs by SRB assay; assay type: functional; conditions: A549, 48 h; summary of the method: as §1
[8] = Cytotoxicity against human HOP62 cells after 48 hrs by SRB assay; assay type: functional; conditions: HOP-62, 48 h
Summary of the method: (§2)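 NCI-60 five-dose screen: compounds in DMSO/H2O tested at 10^-4 to 10^-8 M (10-fold steps) for 48 h. Cell mass read by sulforhodamine B optical density at time zero and after exposure to compound or vehicle. GI50 is the concentration giving 50% reduction in net cell growth relative to day-0 cell numbers.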

[9] = Cytotoxicity against human HOP92 cells after 48 hrs by SRB assay; assay type: functional; conditions: HOP-92, 48 h; summary of the method: as §1
NCI-H23 = experiment: Cytotoxicity against human NCI-H23 cells after 48 hrs by SRB assay; assay type: functional; conditions: NCI-H23, 48 h; summary of the method: as §1
NCI-H460 = experiment: Cytotoxicity against human NCI-H460 cells after 48 hrs by SRB assay; assay type: functional; conditions: NCI-H460, 48 h; summary of the method: as §1
NCI-H522 = experiment: Cytotoxicity against human NCI-H522 cells after 48 hrs by SRB assay; assay type: functional; conditions: NCI-H522, 48 h; summary of the method: as §1
[10] = Cytotoxicity against human COLO205 cells after 48 hrs by SRB assay; assay type: functional; conditions: COLO 205, 48 h; summary of the method: as §1
[11] = Cytotoxicity against human HCC2998 cells after 48 hrs by SRB assay; assay type: functional; conditions: HCC 2998, 48 h; summary of the method: as §1
[12] = Cytotoxicity against human HCT116 cells after 48 hrs by SRB assay; assay type: functional; conditions: HCT-116, 48 h; summary of the method: as §1
[13] = Cytotoxicity against human HCT15 cells after 48 hrs by SRB assay; assay type: functional; conditions: HCT-15, 48 h; summary of the method: as §1
HT-29 = experiment: Cytotoxicity against human HT-29 cells after 48 hrs by SRB assay; assay type: functional; conditions: HT-29, 48 h; summary of the method: as §1
KM12 = experiment: Cytotoxicity against human KM12 cells after 48 hrs by SRB assay; assay type: functional; conditions: KM12, 48 h; summary of the method: as §1
[14] = Cytotoxicity against human SW620 cells after 48 hrs by SRB assay; assay type: functional; conditions: SW-620, 48 h; summary of the method: as §1
[15] = Cytotoxicity against human SF268 cells after 48 hrs by SRB assay; assay type: functional; conditions: SF-268, 48 h; summary of the method: as §1
[16] = Cytotoxicity against human SF295 cells after 48 hrs by SRB assay; assay type: functional; conditions: SF-295, 48 h; summary of the method: as §1
[17] = Cytotoxicity against human SF539 cells after 48 hrs by SRB assay; assay type: functional; conditions: SF-539, 48 h; summary of the method: as §1
[18] = Cytotoxicity against human SNB19 cells after 48 hrs by SRB assay; assay type: functional; conditions: SNB-19, 48 h; summary of the method: as §1
[19] = Cytotoxicity against human SNB75 cells after 48 hrs by SRB assay; assay type: functional; conditions: SNB-75, 48 h; summary of the method: as §1
U-251 = experiment: Cytotoxicity against human U251 cells after 48 hrs by SRB assay; assay type: functional; conditions: U-251, 48 h
Summary of the method: (§3)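 NCI-60 five-dose screen. Compounds dissolved in DMSO/H2O and tested at five 10-fold dilutions (10^-4 to 10^-8 M) for 48 h. Growth read by sulforhodamine B optical density at time zero and after 48 h of exposure to compound or vehicle. Percent growth calculated against control. GI50 is the molar concentration giving 50% reduction in net cell growth relative to cell number on day 0.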

[20] = Cytotoxicity against human LOXIMVI cells after 48 hrs by SRB assay; assay type: functional; conditions: LOX IMVI; summary of the method: as §1
M14 = experiment: Cytotoxicity against human M14 cells after 48 hrs by SRB assay; assay type: functional; conditions: M14, 48 h; summary of the method: as §1
MDA-MB-435 = experiment: Cytotoxicity against human MDA-MB-435 cells after 48 hrs by SRB assay; assay type: functional; conditions: MDA-MB-435, 48 h; summary of the method: as §1
SK-MEL-2 = experiment: Cytotoxicity against human SK-MEL-2 cells after 48 hrs by SRB assay; assay type: functional; conditions: SK-MEL-2, 48 h; summary of the method: as §1
SK-MEL-28 = experiment: Cytotoxicity against human SK-MEL-28 cells after 48 hrs by SRB assay; assay type: functional; conditions: SK-MEL-28, 48 h; summary of the method: as §1
SK-MEL-5 = experiment: Cytotoxicity against human SK-MEL-5 cells after 48 hrs by SRB assay; assay type: functional; conditions: SK-MEL-5, 48 h; summary of the method: as §1
[21] = Cytotoxicity against human UACC257 cells after 48 hrs by SRB assay; assay type: functional; conditions: UACC-257, 48 h; summary of the method: as §3
[22] = Cytotoxicity against human UACC62 cells after 48 hrs by SRB assay; assay type: functional; conditions: UACC-62, 48 h; summary of the method: as §3
[23] = Cytotoxicity against human IGROV1 cells after 48 hrs by SRB assay; assay type: functional; conditions: IGROV-1, 48 h; summary of the method: as §2
[24] = Cytotoxicity against human OVCAR3 cells after 48 hrs by SRB assay; assay type: functional; conditions: OVCAR-3, 48 h; summary of the method: as §1
[25] = Cytotoxicity against human OVCAR4 cells after 48 hrs by SRB assay; assay type: functional; conditions: OVCAR-4, 48 h; summary of the method: as §1
[26] = Cytotoxicity against human OVCAR5 cells after 48 hrs by SRB assay; assay type: functional; conditions: OVCAR-5, 48 h; summary of the method: as §1
[27] = Cytotoxicity against human OVCAR8 cells after 48 hrs by SRB assay; assay type: functional; conditions: OVCAR-8, 48 h; summary of the method: as §1
[28] = Cytotoxicity against human NCI-ADR-RES cells after 48 hrs by SRB assay; assay type: functional; summary of the method: as §1
[29] = Cytotoxicity against human SKOV3 cells after 48 hrs by SRB assay; assay type: functional; conditions: SK-OV-3, 48 h; summary of the method: as §1
786-0 = experiment: Cytotoxicity against human 786-0 cells after 48 hrs by SRB assay; assay type: functional; conditions: 786-0, 48 h; summary of the method: as §1
A498 = experiment: Cytotoxicity against human A498 cells after 48 hrs by SRB assay; assay type: functional; conditions: A498, 48 h; summary of the method: as §1
ACHN = experiment: Cytotoxicity against human ACHN cells after 48 hrs by SRB assay; assay type: functional; summary of the method: as §1
[30] = Cytotoxicity against human Caki1 cells after 48 hrs by SRB assay; assay type: functional; conditions: CAKI-1, 48 h; summary of the method: as §1
SN12C = experiment: Cytotoxicity against human SN12C cells after 48 hrs by SRB assay; assay type: functional; summary of the method: as §1
[31] = Cytotoxicity against human UO31 cells after 48 hrs by SRB assay; assay type: functional; conditions: UO-31, 48 h; summary of the method: as §3
[32] = Cytotoxicity against human PC3 cells after 48 hrs by SRB assay; assay type: functional; conditions: PC-3, 48 h; summary of the method: as §1

COc1cc(-c2n[nH]nc2-c2cc3ccccc3s2)cc(OC)c1OC
15 nM: GI50 [8]
10 nM: GI50 [4]
1700 nM: IC50 (Tubulin)
28 nM: GI50 (CCRF-CEM)
48 nM: GI50 (SN12C)
42 nM: GI50 [6] | GI50 [25] | GI50 [26]
14 nM: GI50 (MDA-MB-231)
20 nM: GI50 (HT-29)
36 nM: GI50 [11]
34 nM: GI50 [32]
< 10 nM: GI50 [1] | GI50 (MCF7) | GI50 [2] | GI50 [3] | GI50 (MDA-MB-468) | GI50 [5] | GI50 (K562) | GI50 [7] | GI50 (SR) | GI50 [9] | GI50 (NCI-H23) | GI50 (NCI-H460) | GI50 (NCI-H522) | GI50 [10] | GI50 [12] | GI50 [13] | GI50 [14] | GI50 [15] | GI50 [16] | GI50 [17] | GI50 [18] | GI50 [19] | GI50 (U-251) | GI50 [20] | GI50 (M14) | GI50 (MDA-MB-435) | GI50 (SK-MEL-2) | GI50 (SK-MEL-28) | GI50 (SK-MEL-5) | GI50 [21] | GI50 [22] | GI50 [23] | GI50 [24] | GI50 [27] | GI50 [28] | GI50 [29] | GI50 (786-0) | GI50 (A498) | GI50 (ACHN) | GI50 [30] | GI50 [31]
22 nM: GI50 (KM12)
23 nM: GI50 (A549)
